In article PMC7564327 (Acta Pharmaceutica Sinica. B, 2020):
Structures can show the parent of a compound that is named as a salt.

Columns and labels:
hOATP2B1 = biological target: T1, hOATP2B1 (Homo sapiens, UniProt O94956); assay: Cellular uptake in HEK293-hOATP2B1 vs Mock cells; format: in vitro ADME
T1 sequence (O94956 1-709): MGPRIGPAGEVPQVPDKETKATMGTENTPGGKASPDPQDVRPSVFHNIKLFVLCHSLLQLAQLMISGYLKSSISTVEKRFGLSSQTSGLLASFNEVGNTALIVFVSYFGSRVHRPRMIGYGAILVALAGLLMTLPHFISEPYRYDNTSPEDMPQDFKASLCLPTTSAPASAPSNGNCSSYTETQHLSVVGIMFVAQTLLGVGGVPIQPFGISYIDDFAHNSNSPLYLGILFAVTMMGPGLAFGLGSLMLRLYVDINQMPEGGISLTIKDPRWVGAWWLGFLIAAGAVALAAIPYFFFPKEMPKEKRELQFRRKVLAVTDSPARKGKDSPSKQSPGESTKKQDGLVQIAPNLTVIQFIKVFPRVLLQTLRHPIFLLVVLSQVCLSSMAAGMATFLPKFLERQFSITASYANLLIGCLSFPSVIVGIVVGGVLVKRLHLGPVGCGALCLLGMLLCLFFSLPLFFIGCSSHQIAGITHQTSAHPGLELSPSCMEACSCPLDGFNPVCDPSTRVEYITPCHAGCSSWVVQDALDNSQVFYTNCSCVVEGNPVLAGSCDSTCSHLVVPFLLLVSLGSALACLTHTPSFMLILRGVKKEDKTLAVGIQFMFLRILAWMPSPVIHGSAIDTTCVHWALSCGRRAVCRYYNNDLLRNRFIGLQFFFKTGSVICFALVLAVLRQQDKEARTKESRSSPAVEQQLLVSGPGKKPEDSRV

hOATP1B3 = biological target: T2, hOATP1B3 (Homo sapiens, UniProt Q9NPD5); assay: Cellular uptake and kinetics in HEK293-hOATP1B3 vs Mock cells; format: in vitro ADME
T2 sequence (Q9NPD5 1-702): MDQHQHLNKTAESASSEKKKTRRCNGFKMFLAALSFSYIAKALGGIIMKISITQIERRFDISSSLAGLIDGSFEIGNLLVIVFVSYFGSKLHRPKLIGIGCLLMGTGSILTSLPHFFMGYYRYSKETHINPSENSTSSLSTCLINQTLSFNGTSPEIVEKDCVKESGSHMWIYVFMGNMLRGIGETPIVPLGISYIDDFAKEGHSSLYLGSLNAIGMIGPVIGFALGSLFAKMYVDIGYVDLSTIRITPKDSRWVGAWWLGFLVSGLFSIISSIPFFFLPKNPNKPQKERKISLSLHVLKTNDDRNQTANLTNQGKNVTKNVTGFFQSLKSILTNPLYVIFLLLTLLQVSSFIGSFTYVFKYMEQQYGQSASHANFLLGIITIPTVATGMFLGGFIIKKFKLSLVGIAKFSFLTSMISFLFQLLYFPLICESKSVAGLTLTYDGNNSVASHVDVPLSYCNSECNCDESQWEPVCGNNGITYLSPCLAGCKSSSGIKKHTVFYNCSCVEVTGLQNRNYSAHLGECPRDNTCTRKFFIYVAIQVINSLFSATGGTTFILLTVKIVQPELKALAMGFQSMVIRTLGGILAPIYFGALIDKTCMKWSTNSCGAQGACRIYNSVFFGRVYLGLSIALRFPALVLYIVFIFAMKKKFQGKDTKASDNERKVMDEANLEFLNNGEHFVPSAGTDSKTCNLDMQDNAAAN
Method in brief: (§1)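 Transfected cells and matching Mock cells were seeded at 2 × 10⁵ cells/mL and grown 2 days. After a DPBS (pH 7.4) wash and 10 min preincubation at 37 °C, cells took up 100 μmol/L test compound for 2–5 min at 37 °C. Uptake was stopped with three ice-cold DPBS washes, followed by methanol extraction and HPLC–MS. Values were normalised to BCA protein and compared with Mock.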

hOATP1B1 = biological target: T3, hOATP1B1 (Homo sapiens, UniProt Q9Y6L6); assay: Cellular uptake and kinetics in HEK293-hOATP1B1 vs Mock cells; format: in vitro ADME
T3 sequence (Q9Y6L6 1-691): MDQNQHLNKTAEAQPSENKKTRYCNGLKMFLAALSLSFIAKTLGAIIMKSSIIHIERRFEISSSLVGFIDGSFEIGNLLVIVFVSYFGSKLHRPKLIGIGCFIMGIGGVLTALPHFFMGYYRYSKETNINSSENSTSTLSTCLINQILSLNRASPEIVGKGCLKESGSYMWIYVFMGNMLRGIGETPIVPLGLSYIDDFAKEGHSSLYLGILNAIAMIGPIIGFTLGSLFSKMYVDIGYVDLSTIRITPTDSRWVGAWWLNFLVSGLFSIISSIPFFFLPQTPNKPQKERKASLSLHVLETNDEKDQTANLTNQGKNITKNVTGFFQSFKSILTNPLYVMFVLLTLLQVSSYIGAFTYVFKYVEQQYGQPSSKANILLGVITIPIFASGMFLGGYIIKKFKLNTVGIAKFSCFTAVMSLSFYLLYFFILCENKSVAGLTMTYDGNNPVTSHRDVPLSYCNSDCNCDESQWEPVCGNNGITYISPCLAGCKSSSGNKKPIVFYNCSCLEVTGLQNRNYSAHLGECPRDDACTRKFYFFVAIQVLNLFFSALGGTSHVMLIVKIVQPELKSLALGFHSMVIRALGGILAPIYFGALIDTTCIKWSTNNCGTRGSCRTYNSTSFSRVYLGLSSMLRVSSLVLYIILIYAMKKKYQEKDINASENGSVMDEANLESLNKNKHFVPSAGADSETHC

hOAT3 = biological target: T4, hOAT3 (Homo sapiens, UniProt Q8TCC7); assay: Cellular uptake and kinetics in S2-hOAT3 vs Mock cells; format: in vitro ADME
T4 sequence (Q8TCC7 1-542): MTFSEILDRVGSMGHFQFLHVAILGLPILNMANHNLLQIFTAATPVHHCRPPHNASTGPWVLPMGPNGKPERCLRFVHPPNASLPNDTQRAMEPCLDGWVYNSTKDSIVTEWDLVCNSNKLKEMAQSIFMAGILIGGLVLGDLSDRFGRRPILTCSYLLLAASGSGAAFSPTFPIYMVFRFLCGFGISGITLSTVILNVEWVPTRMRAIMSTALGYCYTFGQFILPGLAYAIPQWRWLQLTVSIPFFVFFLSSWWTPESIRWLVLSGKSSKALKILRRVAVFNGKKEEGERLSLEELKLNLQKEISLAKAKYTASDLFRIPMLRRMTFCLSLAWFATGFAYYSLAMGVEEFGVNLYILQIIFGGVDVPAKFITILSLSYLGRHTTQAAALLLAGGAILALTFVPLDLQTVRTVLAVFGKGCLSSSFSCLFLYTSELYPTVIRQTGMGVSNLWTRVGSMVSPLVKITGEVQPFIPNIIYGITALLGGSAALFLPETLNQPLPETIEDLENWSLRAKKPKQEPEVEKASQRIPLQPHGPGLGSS

mice liver slices = assay: In vitro uptake of TDE in mice liver slices; format: in vitro ADME, Kunming mice; settings: TDE 10 μmol/L
Method in brief: (§2)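 Kunming mice (20–25 g, fasted 12 h) were anaesthetised with urethane, and kidney or liver was decapsulated into ice-cold oxygenated buffer at pH 7.5. Slices of about 30 mg were preincubated 5 min under carbogen at 4 or 37 °C. They were then incubated with 10 μmol/L test compound for 5, 10 or 30 min, with or without reference OAT1/OAT3 or OATP inhibitors or co-ingredients. Slices were then washed, blotted, weighed and homogenised, then extracted with methanol and an internal standard for HPLC–MS.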

hOAT1 = biological target: T5, hOAT1 (Homo sapiens, UniProt Q4U2R8); assay: Cellular uptake in MDCK-hOAT1 vs Mock cells; format: in vitro ADME; settings: 100 μmol/L, substrate if >2-fold of wild type
T5 sequence (Q4U2R8 1-563): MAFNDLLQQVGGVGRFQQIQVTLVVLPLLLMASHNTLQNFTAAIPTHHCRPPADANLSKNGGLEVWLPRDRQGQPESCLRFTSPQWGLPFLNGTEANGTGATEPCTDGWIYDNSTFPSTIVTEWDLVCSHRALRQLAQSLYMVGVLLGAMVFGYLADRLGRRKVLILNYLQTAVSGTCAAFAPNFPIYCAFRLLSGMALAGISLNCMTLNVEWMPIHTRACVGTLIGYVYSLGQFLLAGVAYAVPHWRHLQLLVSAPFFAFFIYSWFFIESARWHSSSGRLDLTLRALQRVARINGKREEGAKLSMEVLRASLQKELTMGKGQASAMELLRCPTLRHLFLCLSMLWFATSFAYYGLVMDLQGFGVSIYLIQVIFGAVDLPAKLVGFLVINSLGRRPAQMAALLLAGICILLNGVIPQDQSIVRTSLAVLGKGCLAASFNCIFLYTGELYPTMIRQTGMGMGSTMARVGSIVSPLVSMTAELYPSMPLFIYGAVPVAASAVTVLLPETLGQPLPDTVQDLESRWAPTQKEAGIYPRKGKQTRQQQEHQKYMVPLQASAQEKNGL
Method in brief: as §1

mice kidney slices = assay: In vitro uptake of TDE in mice kidney slices; format: in vitro ADME, Kunming mice; settings: TDE 10 μmol/L
Method in brief: as §2

[1] = substrate: COc1cc2c(cc1OC)[C@@H]1Cc3ccc(OC)c(OC)c3CN1CC2; assay: Cellular uptake and kinetics in S2-hOAT3 vs Mock cells; format: in vitro ADME, human; settings: other: hOAT3, TDE 0.03-10 μmol/L, 2 min, 37 °C, Eadie-Hofstee, pH 7.4
[2] = 100 μmol/L, substrate if >2-fold of wild type

## CC12CCC3c4ccc(OS(=O)(=O)O)cc4CCC3C1CCC2=O (stereo not drawn) [3H-ES, 3H-estrone sulfate, reference compound]
hOATP2B1; 50 nmol/L 3H-ES, 2 min, HEK293-hOATP2B1 vs Mock
  accumulation of model substrate, fold higher than in Mock cells: 4.2 fold
hOATP2B1; HEK293-hOATP2B1, 50 nmol/L 3H-ES, 2 min
  Uptake rate, Control: 0.46 ± 0.011∗∗ pmol/mg protein/min
hOATP2B1; HEK293-hOATP2B1, 50 nmol/L 3H-ES, 2 min, inhibitor not named
  Uptake rate, Control + inhibitor: 0.19 ± 0.034 pmol/mg protein/min
hOATP1B3; 50 nmol/L 3H-ES, 2 min, HEK293-hOATP1B3 vs Mock
  accumulation of model substrate, fold higher than in Mock cells: 4.7 fold
hOATP1B3; HEK293-hOATP1B3, 50 nmol/L 3H-ES, 2 min
  Uptake rate, Control: 0.52 ± 0.017∗∗ pmol/mg protein/min
hOATP1B3; HEK293-hOATP1B3, 50 nmol/L 3H-ES, 2 min, inhibitor not named
  Uptake rate, Control + inhibitor: 0.24 ± 0.13 pmol/mg protein/min
hOATP1B1; 50 nmol/L 3H-ES, 2 min, HEK293-hOATP1B1 vs Mock
  accumulation of model substrate, fold higher than in Mock cells: 10.3 fold
hOATP1B1; HEK293-hOATP1B1, 50 nmol/L 3H-ES, 2 min
  Uptake rate, Control: 1.13 ± 0.11∗∗ pmol/mg protein/min
hOATP1B1; HEK293-hOATP1B1, 50 nmol/L 3H-ES, 2 min, inhibitor not named
  Uptake rate, Control + inhibitor: 0.35 ± 0.14 pmol/mg protein/min
hOAT3; 50 nmol/L 3H-ES, 2 min, S2-hOAT3 vs Mock
  accumulation of model substrate, fold higher than in Mock cells: 5.6 fold
hOAT3; S2-hOAT3, 50 nmol/L 3H-ES, 2 min
  Uptake rate, Control: 0.62 ± 0.015∗∗ pmol/mg protein/min
hOAT3; S2-hOAT3, 50 nmol/L 3H-ES, 2 min, inhibitor not named
  Uptake rate, Control + inhibitor: 0.29 ± 0.17 pmol/mg protein/min

## CO[C@H]1/C=C/O[C@@]2(C)Oc3c(C)c(O)c4c(O)c(c(/C=N/N5CCN(C)CC5)c(O)c4c3C2=O)NC(=O)/C(C)=C\C=C\[C@H](C)[C@H](O)[C@@H](C)[C@@H](O)[C@@H](C)[C@H](OC(C)=O)[C@@H]1C [Rifampicin, rifampicin, reference compound]
Mice liver slices; mice liver slices
  effect on the uptake of TDE in liver slices: could inhibit

## COc1cc2c(cc1OC)[C@@H]1Cc3ccc(OC)c(OC)c3CN1CC2 [TDE, tetrahydropalmatine]
hOATP2B1; [2]
  accumulation in HEK293-hOATP2B1 vs HEK293 wild type: less than 2 fold
hOATP1B3; [2]
  accumulation in HEK293-hOATP1B3 vs HEK293 wild type: 3.31 fold
hOATP1B3; hOATP1B3, TDE 0.03-10 μmol/L, 2 min, 37 °C, Eadie-Hofstee
  Vmax: 512.09 pmol/mg protein/min
hOATP1B3; human, pH 7.4
  Km at 2 min: 6.72 µM
hOAT1
  accumulation in MDCK-hOAT1, fold higher than in MDCK-Mock: about 1.25 fold
hOATP1B1; 100 μmol/L
  accumulation in hOATP1B1-overexpressed cell lines compared to wild type: could largely accumulate
Mice liver slices; liver slices, 30 min
  accumulation of TDE at 37 °C, fold greater than at 4 °C: approximately 2.3 fold
hOAT3; [2]
  accumulation in S2-hOAT3, fold higher than wild type (S2-Mock): about 2.25 fold

## CCCN(CCC)S(=O)(=O)c1ccc(C(=O)O)cc1 [probenecid, reference compound]
Mice kidney slices
  effect on the uptake of TDE in kidney slices: could inhibit

B1: hOAT3 (Homo sapiens) (protein)
chain: T4 sequence (Q8TCC7 1-542)
[1]
  Km: 1.44 µM
  Vmax: 188.45 pmol/mg protein/min
